In ChEMBL document CHEMBL1130267, “Regulation of retinoidal actions by diazepinylbenzoic acids. Retinoid synergists which activate the RXR-RAR heterodimers” (J Med Chem, 1997):
One block for each compound: values may come before it.

How the values were obtained:
HL-60 [1] = experiment: Concentration which reduces by half the percentage of differentiated HL-60 cells induced by 1 x 10e-9 M Am80.; assay type: functional, cell-based; conditions: Homo sapiens
Outline: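 Antagonism in HL-60 cells cotreated with 1 × 10^-9 M Am80 for 4 days, with Am80 alone and test compound alone run in parallel. Cells were seeded at about 8 × 10⁴/mL in RPMI1640/5% FBS, and compounds came from 2 mM ethanol stocks (final ethanol <0.5%). NBT reduction (0.2% NBT, 200 ng/mL TPA, 20 min, 37 °C) was counted on ≥200 cells. IC50 is the concentration halving the % of differentiated cells. Run at least twice.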

HL-60 [2] = experiment: Concentration which reduces by half the percentage of differentiated HL-60 cells; Inactive at 1 x 10e-6 M; assay type: functional, cell-based, Homo sapiens
[3] = biological target: T1, Retinoic acid receptor alpha (Homo sapiens, UniProt P10276); experiment: Synergistic activity towards retinoic acid receptor-alpha
T1 sequence (P10276 whole entry): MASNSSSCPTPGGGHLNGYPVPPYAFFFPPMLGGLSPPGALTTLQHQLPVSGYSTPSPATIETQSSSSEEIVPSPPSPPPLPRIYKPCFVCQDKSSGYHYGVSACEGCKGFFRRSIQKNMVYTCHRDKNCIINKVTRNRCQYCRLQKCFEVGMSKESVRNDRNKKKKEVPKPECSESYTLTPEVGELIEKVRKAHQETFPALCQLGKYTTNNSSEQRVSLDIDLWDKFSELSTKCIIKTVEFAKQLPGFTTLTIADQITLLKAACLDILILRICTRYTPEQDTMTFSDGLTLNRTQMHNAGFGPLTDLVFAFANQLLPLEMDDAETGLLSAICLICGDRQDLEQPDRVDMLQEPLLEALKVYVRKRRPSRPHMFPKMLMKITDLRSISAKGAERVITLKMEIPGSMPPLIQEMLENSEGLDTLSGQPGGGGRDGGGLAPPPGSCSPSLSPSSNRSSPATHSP
Outline: (§1)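 Competitive nitrocellulose filter binding to recombinant RARα ligand-binding domain fused to maltose-binding protein, using 8 nM [³H]Am80 as tracer. IC50 for displacement of specific binding was converted to Ki by Ki = IC50/(1 + [L]/Kd).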

[4] = biological target: T2, Retinoic acid receptor beta (Homo sapiens, UniProt P10826); experiment: Synergistic activity towards retinoic acid receptor-beta
T2 sequence (P10826 whole entry): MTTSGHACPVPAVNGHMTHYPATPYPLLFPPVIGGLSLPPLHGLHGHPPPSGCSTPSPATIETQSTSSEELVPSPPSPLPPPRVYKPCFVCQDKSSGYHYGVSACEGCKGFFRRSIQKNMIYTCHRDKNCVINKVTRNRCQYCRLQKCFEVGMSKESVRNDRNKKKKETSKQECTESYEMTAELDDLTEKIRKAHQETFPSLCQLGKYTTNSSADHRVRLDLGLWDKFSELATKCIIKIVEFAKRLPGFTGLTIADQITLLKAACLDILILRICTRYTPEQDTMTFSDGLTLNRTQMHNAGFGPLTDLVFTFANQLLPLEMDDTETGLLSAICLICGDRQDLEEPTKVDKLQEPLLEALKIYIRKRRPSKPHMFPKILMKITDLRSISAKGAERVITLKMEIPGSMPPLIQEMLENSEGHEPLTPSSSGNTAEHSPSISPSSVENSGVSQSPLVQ
Outline: (§2)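 Filter binding competition on the MBP-fused RARβ ligand-binding domain against 20 nM [³H]Am80. The IC50 for halving specific binding was converted to Ki via Ki = IC50/(1 + [L]/Kd).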

[5] = biological target: T3, Retinoic acid receptor RXR-alpha (Homo sapiens, UniProt P19793); experiment: Synergistic activity towards retinoid X receptor-alpha
T3 sequence (P19793 whole entry): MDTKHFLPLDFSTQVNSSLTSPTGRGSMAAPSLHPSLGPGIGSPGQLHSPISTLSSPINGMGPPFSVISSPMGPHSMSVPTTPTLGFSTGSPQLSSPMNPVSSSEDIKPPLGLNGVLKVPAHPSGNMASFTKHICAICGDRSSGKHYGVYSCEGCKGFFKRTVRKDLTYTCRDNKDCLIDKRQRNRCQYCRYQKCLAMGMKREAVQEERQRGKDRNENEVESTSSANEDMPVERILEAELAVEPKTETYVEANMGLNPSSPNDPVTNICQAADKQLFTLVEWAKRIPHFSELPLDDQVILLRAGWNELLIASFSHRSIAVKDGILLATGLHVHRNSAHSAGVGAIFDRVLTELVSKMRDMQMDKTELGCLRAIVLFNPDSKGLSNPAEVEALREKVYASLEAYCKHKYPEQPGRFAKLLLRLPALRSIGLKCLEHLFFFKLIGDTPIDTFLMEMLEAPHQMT

[6] = biological target: T4, Retinoic acid receptor RXR-gamma (Homo sapiens, UniProt P48443); experiment: Synergistic activity towards retinoid X receptor-gamma
T4 sequence (P48443 whole entry): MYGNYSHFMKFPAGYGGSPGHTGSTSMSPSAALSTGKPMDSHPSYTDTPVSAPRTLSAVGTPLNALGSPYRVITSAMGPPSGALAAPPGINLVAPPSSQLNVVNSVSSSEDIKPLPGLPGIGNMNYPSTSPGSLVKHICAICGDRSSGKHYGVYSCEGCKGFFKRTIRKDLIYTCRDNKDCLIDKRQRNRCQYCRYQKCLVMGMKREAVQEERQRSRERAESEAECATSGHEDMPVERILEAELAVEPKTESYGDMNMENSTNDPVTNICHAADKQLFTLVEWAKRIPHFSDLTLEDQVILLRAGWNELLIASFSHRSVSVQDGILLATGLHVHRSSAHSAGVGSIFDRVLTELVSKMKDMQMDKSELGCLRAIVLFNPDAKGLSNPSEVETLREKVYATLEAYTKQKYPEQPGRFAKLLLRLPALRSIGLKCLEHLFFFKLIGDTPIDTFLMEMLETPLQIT

[7] = biological target: T5, Retinoic acid receptor RXR-beta (Homo sapiens, UniProt P28702); experiment: Synergistic activity towards retinoid X receptor-beta
T5 sequence (P28702 whole entry): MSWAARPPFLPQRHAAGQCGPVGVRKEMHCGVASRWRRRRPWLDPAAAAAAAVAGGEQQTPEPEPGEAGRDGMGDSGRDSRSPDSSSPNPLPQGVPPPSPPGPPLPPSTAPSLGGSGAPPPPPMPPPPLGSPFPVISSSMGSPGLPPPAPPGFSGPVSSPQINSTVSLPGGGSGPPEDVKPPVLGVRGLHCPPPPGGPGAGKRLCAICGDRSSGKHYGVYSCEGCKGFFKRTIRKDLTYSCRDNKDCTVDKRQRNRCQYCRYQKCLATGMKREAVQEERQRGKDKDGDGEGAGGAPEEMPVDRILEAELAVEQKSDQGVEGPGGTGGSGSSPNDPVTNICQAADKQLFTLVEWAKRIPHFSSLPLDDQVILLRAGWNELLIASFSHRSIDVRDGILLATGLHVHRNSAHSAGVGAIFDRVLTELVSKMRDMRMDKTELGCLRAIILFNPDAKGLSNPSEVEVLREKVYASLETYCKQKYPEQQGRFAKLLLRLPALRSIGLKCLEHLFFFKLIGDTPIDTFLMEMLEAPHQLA

HL-60 [8] = experiment: Concentration of a compound which induces HL-60 cell differentiation to the extent of 50%; inactive below 1.0E-6M test compound; assay type: functional, cell-based, Homo sapiens
[9] = biological target: T4, Retinoic acid receptor RXR-gamma; experiment: Antagonistic activity towards retinoid X receptor-gamma; assay type: functional
[10] = biological target: T3, Retinoic acid receptor RXR-alpha; experiment: Antagonistic activity towards retinoid X receptor-alpha; assay type: functional
[11] = biological target: T6, Retinoic acid receptor gamma (Homo sapiens, UniProt P13631); experiment: Antagonistic activity towards retinoic acid receptor-gamma; assay type: functional
T6 sequence (P13631 whole entry): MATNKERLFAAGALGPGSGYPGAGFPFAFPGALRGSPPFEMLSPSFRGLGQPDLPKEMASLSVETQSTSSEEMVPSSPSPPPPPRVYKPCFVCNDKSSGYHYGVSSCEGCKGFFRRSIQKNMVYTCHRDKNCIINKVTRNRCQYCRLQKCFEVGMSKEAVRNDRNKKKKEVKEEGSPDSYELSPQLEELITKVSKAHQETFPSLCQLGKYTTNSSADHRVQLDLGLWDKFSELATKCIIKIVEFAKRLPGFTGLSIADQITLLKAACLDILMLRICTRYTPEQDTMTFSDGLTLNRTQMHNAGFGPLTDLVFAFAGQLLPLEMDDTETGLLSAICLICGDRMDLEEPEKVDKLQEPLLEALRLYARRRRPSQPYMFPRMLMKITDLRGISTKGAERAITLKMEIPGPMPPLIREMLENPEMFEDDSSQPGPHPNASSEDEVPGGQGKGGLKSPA
Outline: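 Recombinant RARγ in a nitrocellulose filter competitive binding assay with 4 nM [³H]-9-cis-retinoic acid (diluted with cold ligand to 8 Ci/mmol). Ki = IC50/(1 + [L]/Kd).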

[12] = biological target: T2, Retinoic acid receptor beta; experiment: Antagonistic activity towards retinoic acid receptor-beta; assay type: functional; outline: as §2
[13] = biological target: T5, Retinoic acid receptor RXR-beta; experiment: Antagonistic activity towards retinoid X receptor-beta; assay type: functional
[14] = biological target: T1, Retinoic acid receptor alpha; experiment: Antagonistic activity towards retinoic acid receptor-alpha; assay type: functional; outline: as §1

SMILES: CN1c2cc3c(cc2N=C(c2ccc(C(=O)O)cc2)c2c1ccc1ccccc21)C(C)(C)CCC3(C)C
IC50 (HL-60 [1]): 120 nM

SMILES: CC1(C)CCC(C)(C)c2cc3c(cc21)Cc1ccccc1N=C3c1ccc(C(=O)O)cc1
Ki [3]: 1600 nM | Ki [4]: 810 nM | Ki [5]: 1800 nM | Ki [6]: 1000 nM | Ki [7]: 790 nM

SMILES: CN1c2cc3c(cc2N=C(c2ccc(C(=O)O)cc2)c2cc4c(cc21)C(C)(C)CCC4(C)C)C(C)(C)CCC3(C)C
IC50 (HL-60 [1]): 830 nM

SMILES: CC1(C)CCC(C)(C)c2cc3c(cc21)NC(=O)CN=C3c1ccc(C(=O)O)cc1
EC50 (HL-60 [8]): Not Active

SMILES: CN1c2cc3c(cc2N=C(c2ccc(C(=O)O)cc2)c2ccc4ccccc4c21)C(C)(C)CCC3(C)C
Ki [9]: 1500 nM | Ki [10]: 3800 nM | Ki [11]: 490 nM | IC50 (HL-60 [1]): 36 nM | Ki [12]: 500 nM | Ki [13]: 1700 nM | Ki [14]: 1300 nM

SMILES: CC1c2ccccc2N=C(c2ccc(C(=O)O)cc2)c2cc3c(cc21)C(C)(C)CCC3(C)C (centres undefined)
Ki [3]: 2000 nM

SMILES: CC1(C)CCC(C)(C)c2cc3c(cc21)Oc1ccccc1N=C3c1ccc(C(=O)O)cc1
Ki [3]: 980 nM | Ki [4]: 320 nM | Ki [5]: 3800 nM | Ki [6]: 2100 nM | Ki [7]: 1200 nM

SMILES: CCCCCCCN1c2cc3c(cc2N=C(c2ccc(C(=O)O)cc2)c2ccccc21)C(C)(C)CCC3(C)C
IC50 (HL-60 [1]): 210 nM

SMILES: CN1c2cc3c(cc2N=C(c2ccc(C(=O)O)cc2)c2ccc4cc5ccccc5cc4c21)C(C)(C)CCC3(C)C
IC50 (HL-60 [1]): 320 nM

SMILES: CN1c2cc3c(cc2N=C(c2ccc(C(=O)O)cc2)c2c1c1ccccc1c1ccccc21)C(C)(C)CCC3(C)C
IC50 (HL-60 [1]): 350 nM

SMILES: CC1(C)CCC(C)(C)c2cc3c(cc21)Sc1ccccc1N=C3c1ccc(C(=O)O)cc1
Ki [3]: 900 nM | Ki [4]: 320 nM | Ki [5]: 900 nM | Ki [6]: 620 nM | Ki [7]: 400 nM

SMILES: CCCN1c2cc3c(cc2N=C(c2ccc(C(=O)O)cc2)c2ccccc21)C(C)(C)CCC3(C)C
IC50 (HL-60 [1]): 130 nM

SMILES: CN1c2cc3c(cc2N=C(c2ccc(C(=O)O)cc2)c2ccccc21)C(C)(C)CCC3(C)C
IC50 (HL-60 [1]): 150 nM | Ki [12]: 220 nM | Ki [14]: 1400 nM

SMILES: CN1c2ccc(C34CC5CC(CC(C5)C3)C4)cc2N=C(c2ccc(C(=O)O)cc2)c2ccccc21
IC50 (HL-60 [2]): Not Active

Other lines, results leading:

IC50 (HL-60 [2]): Not Active
SMILES: CC(C)c1cc2c(cc1C(C)C)N(C)c1ccccc1C(c1ccc(C(=O)O)cc1)=N2

IC50 (HL-60 [1]): > 1000 nM
SMILES: CN1c2ccc(C(C)(C)C)cc2N=C(c2ccc(C(=O)O)cc2)c2ccccc21

Ki [4]: 680 nM | Ki [5]: 1900 nM | Ki [6]: 1000 nM | Ki [7]: 640 nM
SMILES: CN1c2ccccc2N=C(c2ccc(C(=O)O)cc2)c2cc3c(cc21)C(C)(C)CCC3(C)C

EC50 (HL-60 [8]): Not Active
SMILES: CN1c2ccccc2N=C(c2ccc(C(=O)O)cc2)c2cc(C(C)(C)C)ccc21

EC50 (HL-60 [8]): Not Active
SMILES: CN1c2ccccc2N=C(c2ccc(C(=O)O)cc2)c2cc(-c3ccccc3)ccc21

EC50 (HL-60 [8]): Not Active
SMILES: CN1c2ccccc2N=C(c2ccc(C(=O)O)cc2)c2ccccc21

EC50 (HL-60 [8]): Not Active
SMILES: CN1c2ccccc2N=C(c2ccc(C(=O)O)cc2)c2cc(Br)ccc21
